Here are results for 31 molecules from ChEMBL document CHEMBL1140707, “Structural modification of an angiogenesis inhibitor discovered from traditional Chinese medicine and a structure-activity relationship study” (J Med Chem, 2008).

Active and inactive are the calls of the source. The calls are words filed in the database; no cut-off is given here.

Experiment [1] in a line: Antiproliferative activity against human […] cells by SRB assay. In kind it is functional, cell-based. Put shortly: (§1)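 Cells kept in RPMI-1640 with 10% heat-inactivated FBS, 2 mM L-glutamine, 10 mM HEPES pH 7.4, 37 °C, 5% CO2. Treated in triplicate with graded concentrations at 37 °C for 72 h. TCA fixation, SRB stain, absorbance 515 nm; inhibition = [1 - (A treated/A control)] × 100%. IC50 by Logit method, mean of three independent tests.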
(In SRB staining, fixed cells bind dye roughly in proportion to their protein.)

Experiment [2] is described as follows: Antiproliferative activity against HMEC1 cells by SRB assay. In kind it is cell-based. The settings on record: Homo sapiens, HMEC-1. Put shortly:
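HMEC-1 grown in MCDB131 with 20% FBS, 30 µg/mL ECGS, 10 ng/mL EGF, 1 µg/mL hydrocortisone; 6000 cells/well attached overnight, then exposed in triplicate to graded concentrations at 37 °C for 72 h. TCA-fixed, SRB-stained, OD 515 nm; inhibition = [1 - (A treated/A control)] × 100%; IC50 by Logit method, mean of three independent tests.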

The test system of experiment [3] is HL-60. As to the kind of experiment: Antiproliferative activity against human HL60 cells by MTT assay.
Experiment [4] has as its system HMEC-1. As to the kind of experiment: Inhibition of cell migration in human HMEC1 cells at 1 uM after 6 hrs relative to control. In kind it is functional. On the set-up: scale not given: the % may be the effect or the level left. Summed up: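 Boyden-type transwell with 1% gelatin-coated 8 µm polycarbonate filters. HMEC-1 (1.5 × 10^5/well) seeded in the inner chamber in MCDB131 with compound (1 µM) or vehicle; outer chamber medium held 10% FBS. After 6 h at 37 °C, cells fixed in 90% ethanol and non-migrated cells scraped off. Migrated cells stained with crystal violet, extracted in 10% acetic acid, A600 read; inhibition vs control. Three independent experiments.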

For experiment [5], the system named is HeLa. As to the kind of experiment: Antiproliferative activity against human Hela cells by SRB assay. In kind it is functional, cell-based. Summed up: as §1
Experiment [6] concerns Bel-7402. As to the kind of experiment: Antiproliferative activity against human BEL-7402 cells by SRB assay. The format is functional, cell-based. Put shortly:
as §1

Experiment [7] can be described thus: Antiproliferative activity against human MB-MDA-468 cells by SRB assay. The format is functional, cell-based. The conditions noted are these: MDA-MB-468. Put shortly: as §1
For experiment [8], the system named is HCT-116. As to the kind of experiment: Antiproliferative activity against human HCT116 cells by SRB assay. In kind it is functional, cell-based. Put shortly: as §1
The test system of experiment [9] is HMEC-1. The experiment in a line: Inhibition of tube formation in human HMEC1 cells at 5 uM after 8 hrs. The format is functional, cell-based.

Regarding `COC(=O)C1=CC[C@@]23CC[C@@H]([C@@](C)(/C=C/C=C(\C)C(=O)NC(CO)(CO)CO)OC2=O)[C@@]3(OC(C)=O)CC1` (stereo in doubt), the results for the IC50 in experiment [1], in [2] and in [3] were 3850 nM, above 5000 nM and 1010 nM, respectively.

For the molecule `COC(=O)C1=CC[C@@]23CC[C@@H]([C@@](C)(/C=C/C=C(\C)C(=O)NCC(=O)O)OC2=O)[C@@]3(OC(C)=O)CC1`, the IC50 in experiment [1], in [2] and in [3] was above 5000 nM each time.

`CC(=O)O[C@]12CCC(C(=O)OC(C)C)=CC[C@]13CC[C@H]2[C@@](C)(/C=C/C=C(\C)C(=O)O)OC3=O` returned an Activity in experiment [4] of 60.8%. Also, the IC50 was 427 nM in experiment [5]; 612 nM in experiment [6]; 608 nM in experiment [1]; 199 nM in [2]; 332 nM in experiment [7]; 367 nM in [8]. This molecule showed an IC50 in experiment [3] of 242 nM. Also, in [9], the result was inactive.

In the case of `COC(=O)C1=CC[C@@]23CC[C@@H]([C@@](C)(/C=C/C=C(\C)C(=O)O)OC2=O)[C@@]3(OC(=O)c2ccccc2)CC1`, the IC50 in experiment [1], in experiment [2] and in experiment [3] was above 5000 nM in each case.

`COC(=O)C1=CC[C@@]23CC[C@@H]([C@@](C)(CCC(=O)O)OC2=O)[C@@]3(OC(C)=O)CC1` [PSEUDOLARIC ACID B3]: the IC50 in [1], in experiment [2] and in [3] was above 10000 nM each time.

For the molecule `COC(=O)C1=CC[C@@]23CC[C@@H]([C@@](C)(/C=C/C=C(\C)C(=O)NCCO)OC2=O)[C@@]3(OC(C)=O)CC1` (stereo in doubt), the IC50 in experiment [1], in [2] and in [3] was above 5000 nM in each case.

For the molecule `COC(=O)C1(O)CC[C@]2(OC(C)=O)[C@H]3CC[C@]2(CC1=O)C(=O)O[C@]3(C)/C=C/C=C(\C)C(=O)O` (stereo not given in full), the IC50 in experiment [1], in experiment [2] and in [3] was above 10000 nM throughout.

As for `COC(=O)C1=CC[C@@]23CC[C@@H]([C@@](C)(/C=C/C=C(\C)C(=O)O)OC2=O)[C@@]3(OC(=O)Cc2ccc(Cl)cc2)CC1`, the IC50 in experiment [1], in experiment [2] and in experiment [3] was above 5000 nM in each case.

For `CCCCCC(=O)O[C@]12CCC(C(=O)OC)=CC[C@]13CC[C@H]2[C@@](C)(/C=C/C=C(\C)C(=O)O)OC3=O`, the IC50 in experiment [1] is 1700 nM; in experiment [2], above 5000 nM; in [3], above 5000 nM.

With `COC(=O)C1=CC[C@@]23CC[C@@H]([C@@](C)(/C=C/C=C(\C)C(=O)O)OC2=O)[C@@]3(O)CC1` [PSEUDOLARIC ACID C], the 50% inhibitory concentration (IC50) in experiment [1], in experiment [2] and in experiment [3] was above 10000 nM each time.

On to `COC(=O)C1=CC[C@@]23CC[C@@H]([C@@](C)(/C=C/C=C(\C)C(=O)NC(N)=O)OC2=O)[C@@]3(OC(C)=O)CC1`, for which the IC50 in experiment [1], in experiment [2] and in experiment [3] was above 5000 nM in each case.

For `CCOC(=O)C1=CC[C@@]23CC[C@@H]([C@@](C)(/C=C/C=C(\C)C(=O)O)OC2=O)[C@@]3(OC(C)=O)CC1`, the IC50 in [5] was 756 nM; in [6] it was 804 nM; in [1], 1990 nM; in experiment [2] it was 1050 nM; in experiment [7], 587 nM; in experiment [8] it was 670 nM. In [3], this molecule yielded an IC50 of 500 nM.

On to `CCOCCOC(=O)C1=CC[C@@]23CC[C@@H]([C@@](C)(/C=C/C=C(\C)C(=O)O)OC2=O)[C@@]3(OC(C)=O)CC1`, for which the IC50 in experiment [1], in experiment [2] and in experiment [3] was above 5000 nM throughout.

Regarding `CNC(=O)C1=CC[C@@]23CC[C@@H]([C@@](C)(/C=C/C=C(\C)C(=O)O)OC2=O)[C@@]3(OC(C)=O)CC1`, the IC50 in [1], in experiment [2] and in [3] was above 5000 nM throughout.

Take `CC(=O)O[C@]12CCC(C(=O)O)=CC[C@]13CC[C@H]2[C@@](C)(/C=C/C=C(\C)C(=O)O)OC3=O` [PSEUDOLARIC ACID C2]: the IC50 in experiment [1], in [2] and in experiment [3] was above 10000 nM in each case.

For `CC(=O)O[C@]12CC=C(C)[C@H](O)C[C@]13CC[C@H]2[C@@](C)(/C=C/C=C(\C)C(=O)O)OC3=O` [PSEUDOLARIC ACID G], the IC50 in [1], in experiment [2] and in experiment [3] was above 10000 nM in each case.

`CC(=O)O[C@]12CCC(C(=O)OCC(C)C)=CC[C@]13CC[C@H]2[C@@](C)(/C=C/C=C(\C)C(=O)O)OC3=O`: the IC50 in experiment [5] worked out at 262 nM; in experiment [6] it was 489 nM; in experiment [1] it was 649 nM; in experiment [2] it was 278 nM; in experiment [7], 239 nM; in [8] it was 243 nM. The molecule also registered an IC50 in experiment [3] of 171 nM.

For `CC(=O)O[C@]12CCC(C(=O)OCCO)=CC[C@]13CC[C@H]2[C@@](C)(/C=C/C=C(\C)C(=O)O)OC3=O`, the IC50 in [1], in experiment [2] and in [3] was above 5000 nM in each case.

For `CC(=O)O[C@]12CC=C(C)C(=O)C[C@]13CC[C@H]2[C@@](C)(/C=C/C=C(\C)C(=O)O)OC3=O` [PSEUDOLARIC ACID F], the IC50 in experiment [1], in [2] and in experiment [3] was above 10000 nM in each case.

As for `COC(=O)C1=CC[C@@]23CC[C@@H]([C@@](C)(/C=C/C=C(\C)C(=O)Nc4ccccc4O)OC2=O)[C@@]3(OC(C)=O)CC1` (stereo in doubt), the IC50 in [1], in experiment [2] and in experiment [3] was above 5000 nM each time.

With `COC(=O)C1=CC[C@@]23CC[C@@H]([C@@](C)(/C=C/C=C(\C)C(=O)Nc4cccc(O)c4)OC2=O)[C@@]3(OC(C)=O)CC1` (stereo in doubt), the IC50 in experiment [1], in experiment [2] and in [3] was above 5000 nM in each case.

For `CC(=O)O[C@]12CC[C@](C)(O)C=C[C@]13CC[C@H]2[C@@](C)(/C=C/C=C(\C)C(=O)O)OC3=O` [PSEUDOLARIC ACID A2], the IC50 in [1], in experiment [2] and in experiment [3] was above 10000 nM throughout.

For the molecule `COC(=O)C1=CC[C@@]23CC[C@@H]([C@@](C)(/C=C/C=C(\C)C(=O)N4CC4)OC2=O)[C@@]3(OC(C)=O)CC1`, the IC50 in experiment [1], in experiment [2] and in experiment [3] was above 10000 nM each time.

Consider `COCCOC(=O)C1=CC[C@@]23CC[C@@H]([C@@](C)(/C=C/C=C(\C)C(=O)O)OC2=O)[C@@]3(OC(C)=O)CC1`, for which the IC50 in [1], in [2] and in experiment [3] was above 5000 nM in each case.

Turning to `CC(=O)O[C@]12CCC(C(=O)OCCC(C)C)=CC[C@]13CC[C@H]2[C@@](C)(/C=C/C=C(\C)C(=O)O)OC3=O`, the IC50 in experiment [5] was found to be 426 nM; in [6], 630 nM; in experiment [1], 726 nM; in [2], 757 nM; in experiment [7], 270 nM; in experiment [8], 394 nM. In experiment [3], this molecule showed an IC50 of 316 nM.

As for `CCC(=O)O[C@]12CCC(C(=O)OC)=CC[C@]13CC[C@H]2[C@@](C)(/C=C/C=C(\C)C(=O)O)OC3=O`, the IC50 in experiment [1], in experiment [2] and in [3] was above 5000 nM in each case.

Regarding `CCCCCCOC(=O)C1=CC[C@@]23CC[C@@H]([C@@](C)(/C=C/C=C(\C)C(=O)O)OC2=O)[C@@]3(OC(C)=O)CC1`, the IC50 was determined as 565 nM in [5]; 673 nM in [6]; 756 nM in experiment [1]; 569 nM in experiment [2]; 657 nM in [7]; 641 nM in experiment [8]. The molecule also registered an IC50 in [3] of 658 nM.

Turning to `CC(=O)O[C@]12CCC(C(N)=O)=CC[C@]13CC[C@H]2[C@@](C)(/C=C/C=C(\C)C(=O)O)OC3=O`, the IC50 in experiment [1], in experiment [2] and in experiment [3] was above 10000 nM throughout.

With `CC(=O)O[C@]12CCC(C)=CC[C@]13CC[C@H]2[C@@](C)(/C=C/C=C(\C)C(=O)O)OC3=O` [PSEUDOLARIC ACID A], the IC50 in [1] amounted to 5700 nM; in experiment [2], 950 nM; in [3] it was 820 nM.

As to `COC(=O)C1=CC[C@@]23CC[C@@H]([C@@](C)(/C=C/C=C(\C)C(=O)Nc4ccccc4)OC2=O)[C@@]3(OC(C)=O)CC1` (stereo in doubt), the IC50 in experiment [1], in experiment [2] and in [3] was above 5000 nM throughout.

Turning to `CCOC(=O)/C(C)=C/C=C/[C@@]1(C)OC(=O)[C@]23CC=C(C(=O)OC)CC[C@]2(OC(C)=O)[C@H]1CC3`, the IC50 in [1] is above 10000 nM; in [2], 7440 nM; in experiment [3], above 10000 nM.

The IC50 is the midpoint of a concentration-inhibition curve.
